Published values gathered from unrelated publications.
Target: Protein-tyrosine kinase 2-beta (PTK2B, Homo sapiens, UniProt Q14289)

| SMILES | test | conditions | endpoint | value |
| --- | --- | --- | --- | --- |
| COc1cc(Cl)c(C(=O)N[C@@H](CN[C@H]2CC[C@@H](N)CC2)Cc2ccc(C#N)cc2)cc1-c1ccc(CN[C@H](C)c2ccc(C)cc2)o1 | enzyme activity, inhibitor | 1 µM | remaining activity | 101% |
| CCN(CC)CCNC(=O)c1c(C)[nH]c(/C=C2\C(=O)Nc3ccc(F)cc32)c1C | enzyme activity, inhibitor | 0.1 µM | remaining activity | 86% |
| Oc1cccc(-c2nc(N3CCOCC3)c3oc4ncccc4c3n2)c1 | cell-free assay | 0.5 µM | remaining signal | 103% |
| Cc1cc(NC(=O)c2cccc3cc(-c4cccc5[nH]nc(N)c45)ccc23)ccc1F | enzyme activity, inhibitor | 0.1 µM | activity vs control | 113% |
| CCN(CC)CCNC(=O)c1c(C)[nH]c(/C=C2\C(=O)Nc3ccc(F)cc32)c1C | enzyme activity, inhibitor | 0.3 µM | inhibition | 59% |
| CCS(=O)(=O)c1cc2cc(C[C@](O)(CC(C)(C)c3ccc(F)cc3C(N)=O)C(F)(F)F)[nH]c2cn1 | cell-free assay, competition with immobilised ligand | 1 µM | remaining binding | 100% |
| CCCOc1ccc(OC)c(F)c1C(=O)c1ccc(C(=O)N[C@@H]2CNC[C@H]2NC(=O)c2ccc3[nH]ncc3c2)cc1 | enzyme activity, inhibitor | 10 µM | remaining activity | 77% |
| CC(C)(C)c1nc(-c2cccc(NS(=O)(=O)c3c(F)cccc3F)c2F)c(-c2ccnc(N)n2)s1 | enzyme activity, inhibitor, radiometric | 1 µM | remaining activity | 109% |
| FC(F)(F)c1ccc2c(c1)nc(-c1cccnc1)n2C1CC1 | cell-free assay, competition with immobilised ligand | 1 µM | remaining binding | 100% |
| O=C(Nc1cnn(-c2csc(C(=O)NC3COC3)c2)c1)Nc1ccccc1Cl | enzyme activity, inhibitor | 5 µM | remaining activity | 93.5% |
| Cc1cnc(NC2CCOCC2)nc1-n1cnc(C(=O)NC(CN)c2cc(F)cc(Cl)c2)c1 (stereo not shown) | enzyme activity, inhibitor, radiometric | 1 µM | remaining activity | 99% |
| Cc1ccc(Nc2nccc(N(C)c3ccc4c(C)n(C)nc4c3)n2)cc1S(N)(=O)=O | enzyme activity, inhibitor | 0.3 µM | inhibition | 6% |
| Cc1[nH]c(/C=C2\C(=O)Nc3ccc(F)cc32)c(C)c1C(=O)N[C@H]1CCN(C(=O)N(C)C)C1 | enzyme activity, inhibitor | 1 µM | remaining activity | 75% |
| CNC(=O)c1cc(Oc2ccc(NC(=O)Nc3ccc(Cl)c(C(F)(F)F)c3)cc2)ccn1 | enzyme activity, inhibitor | 0.3 µM | inhibition | -3% |
| CN([C@@H]1CCc2c(CC(=O)O)c3cc(S(C)(=O)=O)ccc3n2C1)S(=O)(=O)c1ccc(F)cc1 | cell-free assay, competition with immobilised ligand | 1 µM | remaining binding | 100% |
| CN1CC(Oc2cnc(C#N)cc2-c2ccn3nc(NC(=O)C4CC4)cc3c2)C1 | enzyme activity, inhibitor | 1 µM | inhibition | 6% |
| O=c1nc(-c2ccccn2)sc2ccccc12 | cell-free assay, competition with immobilised ligand | 1 µM | remaining binding | 100% |
| COc1cc2nccc(Oc3ccc(NC(=O)c4c5n(n(-c6ccc(F)cc6)c4=O)CCCC5)cc3)c2cc1OC | enzyme activity, inhibitor | 0.1 µM | inhibition | 0% |
| Cc1nc(C2CCN(C(=O)c3ccc(OC(F)(F)F)cc3N)CC2)c2ncc(N3CCN(C)CC3)cc2n1 | cell-free assay, competition with immobilised ligand | 1 µM | remaining binding | 100% |
| O=C1NC(=O)c2cc(Nc3ccc(F)cc3)c(Nc3ccc(F)cc3)cc21 | cell-free assay | 0.5 µM | remaining signal | 111% |
| COc1cc2ncnc(Nc3ccc(Oc4ccccc4)c(C)c3C)c2cc1OC | enzyme activity, inhibitor | 1 µM | inhibition | 1% |
| CO[C@@H](C)c1c(Nc2ccc([C@H](N(C)C(=O)C3CCS(=O)(=O)CC3)C(F)(F)F)cc2)cnc2cc(Cl)nn12 | cell-free assay, competition with immobilised ligand | 1 µM | remaining binding | 83% |
| N#CCCc1ccc2c(c1)-c1[nH]c3ccc([N+](=O)[O-])cc3c1CC(=O)N2 | cell-free assay | 0.5 µM | remaining signal | 62.9% |
| CCc1ccccc1C(=O)Nc1n[nH]c2c(C)c(F)c(C3C(C#N)=C(C)N(C)C(C)=C3C#N)cc12 | cell-free assay, competition with immobilised ligand | 1 µM | remaining binding | 92% |
| Cc1sc(C(=O)NC2COC2)cc1-n1cc(NC(=O)Nc2c(F)cccc2Cl)cn1 | enzyme activity, inhibitor | 10 µM | remaining activity | 104% |
| CCN(CC)c1ccc(C2=NNC(=O)CC2C)cc1[N+](=O)[O-] (stereo not shown) | enzyme activity, inhibitor | 10 µM | remaining activity | 97% |
| Cc1c(NC(=O)c2cc(C(N)=O)nc3cc(F)ccc23)c(C(F)(F)F)nn1Cc1ccc(C(C)(C)C)cc1 | cell-free assay, competition with immobilised ligand | 1 µM | remaining binding | 92% |
| COc1cc2ncnc(Nc3ccc(F)c(Cl)c3)c2cc1OCCCN1CCOCC1 | cell-free assay | 0.5 µM | remaining signal | 98.9% |
